# Screens from PubChem.
# A selection: hits, their analogues and other compounds. The true share with any hit is near 2.2%.
# FLuc act counter – FLuc activators, initial screening, artefact control for FLuc-dependent activation tests, biochemical, ATPlite luminescence; Luciferin 4-monooxygenase (Photinus pyralis), P08659; ATPlite luciferase biochemical, 10 min; 0 = ATP-free wells, 1 = DMSO control; activation factor at 10 µM; 200,000 tested, under 10 active;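 active = luciferase activation factor, scaled between plate controls, of at least 2 with compound at 10 µM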
#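 Material: Luciferase/luciferin reagent mix | Doses: Test compounds dosed from 2 mM stocks in 100% DMSO | Timing: 10 min incubation after luciferase reagent addition, room temperature | Measured by: Luminescence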
# C8 TRAIL sens – viability loss with TRAIL in NB7+C8 cells, primary screen, TRAIL sensitizer project, cell-based, ATPlite luminescence | inhibition (viability loss, TRAIL sensitization), % at 10 µM | hit rate 1% among 360,000 | AID 624354, 2012;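 active = compounds causing at least 50% loss of cell viability in the single-dose screen, relative to plate controls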
# PKD1 inh – inhibitors of human PKD1 kinase, biochemical, fluorescence polarization | Serine/threonine-protein kinase D1 (Homo sapiens), Q15139 | PKD1 kinase fluorescence polarization assay | inhibition, % (no concentration beside the values) | hit rate 0.056% among 200,000; in the data active = inhibition above about 50%
# Target sequence (Q15139 whole entry, looked up): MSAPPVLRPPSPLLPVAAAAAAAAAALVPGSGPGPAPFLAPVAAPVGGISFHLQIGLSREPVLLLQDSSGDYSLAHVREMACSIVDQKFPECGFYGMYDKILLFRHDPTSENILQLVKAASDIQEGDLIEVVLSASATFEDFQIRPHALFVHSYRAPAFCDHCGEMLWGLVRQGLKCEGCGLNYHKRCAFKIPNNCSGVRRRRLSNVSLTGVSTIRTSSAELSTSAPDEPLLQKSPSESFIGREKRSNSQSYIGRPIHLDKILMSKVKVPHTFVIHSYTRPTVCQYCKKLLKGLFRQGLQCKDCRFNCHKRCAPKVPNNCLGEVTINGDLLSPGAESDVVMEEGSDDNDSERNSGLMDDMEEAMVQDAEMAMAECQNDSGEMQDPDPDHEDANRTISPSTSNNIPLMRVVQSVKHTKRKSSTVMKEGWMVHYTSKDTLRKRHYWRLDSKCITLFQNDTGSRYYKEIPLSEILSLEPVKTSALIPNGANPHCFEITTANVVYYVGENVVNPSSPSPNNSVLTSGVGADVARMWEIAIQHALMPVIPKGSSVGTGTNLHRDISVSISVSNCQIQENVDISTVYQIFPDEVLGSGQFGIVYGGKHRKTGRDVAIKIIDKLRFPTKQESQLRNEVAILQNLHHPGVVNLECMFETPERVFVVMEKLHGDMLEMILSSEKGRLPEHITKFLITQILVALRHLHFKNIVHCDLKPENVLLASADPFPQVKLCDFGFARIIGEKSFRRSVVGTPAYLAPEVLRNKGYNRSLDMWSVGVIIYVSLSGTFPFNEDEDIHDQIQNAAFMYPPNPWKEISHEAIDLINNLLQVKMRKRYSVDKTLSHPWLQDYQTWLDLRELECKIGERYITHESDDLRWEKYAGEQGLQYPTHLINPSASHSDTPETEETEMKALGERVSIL
# PPC-1+TRAIL kill – compounds killing PPC-1 cancer cells with TRAIL present, primary screen, TRAIL potentiator project, ATPLite luminescence, uHTS; PPC-1 cells + TRAIL, ATPLite viability luminescence; hit rate 0.41% among 220,000; cell killing (% activity), % at 4 µM or 5 µM;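 active = cell killing above 50% in the first pass at 4 µM, then a duplicate retest at 5 µM averaging 50% or more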;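 note: plate controls were cells with TRAIL plus DMSO for no effect and medium-only wells lacking cells for full effect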
# Wee1 degr inh – Wee1 degradation inhibitors, primary screen, cell-based, HeLa, Wee1K328M-luciferase, luminescence | reporter increase, % at 5 µM | AID 1321, 2008 | Wee1-like protein kinase (Homo sapiens), P30291 | HeLa Luc-Wee1K328M stability; 100% = proteasome inhibitor MG132 effect | hit rate 1.2% among 220,000;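 active = activation above the mean of all tested compounds plus 3 SD, set per screening run, cut at about 8.8% in these data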;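 note: cells exposed to compound for 20 h before luminescence read; 0% = DMSO alone and 100% = MG132 at 30 µM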
# FLuc inh counter – firefly luciferase enzyme inhibitors, primary screen, artefact control for luciferase-based inhibitor screens, biochemical, luminescence, ATPLite. hit rate 1.5% among 200,000. Luciferin 4-monooxygenase (Photinus pyralis), P08659. 10 min. inhibition, % at 10 µM;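 active = inhibition above about 50% when tested at 10 µM, limit read from the data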
# PPC1 cytotox – cytotoxicity in PPC-1 cells, confirmation, cytotoxicity control for TRAIL apoptosis potentiator project, cell-based, ATP content luminescence | shares compounds with PPC-1+TRAIL kill | AID 1447, 2008 | hit rate 50% among 1,200 | PPC-1 viability, ATPlite luminescence, overnight | cytotoxicity, % at 5 µM;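 active = reconfirmed compounds whose average cytotoxicity reaches 50% or more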;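 note: 0% = DMSO-treated cells and 100% = wells holding medium but no cells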
# * hit, by the source's call; . = no result given.
SMILES,FLuc act counter,C8 TRAIL sens,PKD1 inh,PPC-1+TRAIL kill,Wee1 degr inh,FLuc inh counter,PPC1 cytotox
Cc1nc(CN2CCN(C(=O)NC3(c4ccccc4)CC3)CC2)cs1,1.1,5,-4,12,5,-6,-3
Clc1ccc(CSc2nc3ccncc3[nH]2)cc1,0,92*,10,94*,0,97*,93*
CC(C)OC(=O)Nc1ccc2c(c1)N(C(=O)N1CCN(C)CC1)c1ccccc1CC2,.,79*,.,74*,11*,.,74*
Cc1cc(/C=N/Nc2nc(N)ncc2[N+](=O)[O-])c(C)n1-c1ccccc1F,.,.,.,76*,-5,.,77*
COc1cc(/C=C/c2cc(C(=O)O)c3ccccc3n2)cc(OC)c1O,0.6,-1,1,35,3,38,.
O=C(CCCn1c(=O)c2ccccc2n(Cc2cccc(F)c2)c1=O)NC1CCN(Cc2ccccc2)CC1,1,.,1,6,0,-4,.
O=C1C(=O)N(C2CCS(=O)(=O)C2)C(c2cccc(O)c2)/C1=C(/O)c1ccc(Cl)cc1 (stereo not given),.,-11,.,.,.,.,.
CCOc1cccc(/C=C/c2cc(C(=O)O)c3ccccc3n2)c1OC,.,76*,.,71*,-1,.,69*
COC(=O)C1=C(O)/C(=C\c2ccc(OCC(=O)Nc3ccc(OC)cc3)cc2)N=C1C,.,10,.,.,.,.,.
CN(C)c1ccc(-c2ccncc2)cc1,1,.,.,22,.,2,.
Cc1nc2scc(C)n2c(=O)c1S(=O)(=O)Nc1ccc(N2CCOCC2)cc1,.,12,.,.,.,.,.
c1ccc(-c2ccc(SCc3cccnc3)nn2)nc1,0.9,-10,2,18,2,14,.
CCCc1nnc(NC(=O)c2nc(S(=O)(=O)Cc3ccc(C)cc3)ncc2Cl)s1,.,25,.,.,.,.,.
Cc1nc(N)nc(N)c1/C=C/C(C)(C)c1ccc(Cl)cc1,1,76*,-2,51*,-2,-1,48
C=CCOc1ccc2c(c1)c(=O)cc(C(=O)O)n2CC,.,6,.,23,0,.,.
COc1ccc(S(=O)(=O)N2CCOCC2)cc1NC(=O)c1c(-c2ccccc2)noc1C,.,-10,.,.,.,.,.
C(=N\Nc1nc(-c2cccnc2)nc2ccccc12)/c1ccccc1,.,44,.,21,3,.,.
O=C(/C=C/c1ccc(O)c(O)c1)NC(=O)c1ccccc1O,.,42,.,.,.,.,.
O=C1c2ccccc2-c2nnc(-c3ccc(O)cc3)cc21,0.1,50,4,69*,-3,90*,64*
Cc1ccc(OCc2nc3ccccc3[nH]2)cc1,0.1,30,0,49,-1,88*,43
Cc1nc(C)c(C(=O)O)c(-c2cccs2)c1C(=O)O,.,-3,.,2,0,.,.
Cn1nnc(NC(=O)c2ccc(C(C)(C)C)cc2)n1,0.2,55*,-2,54*,3,80*,53*
CCn1c(C)nc2cc(-c3nc4n(n3)Cc3ccccc3-4)ccc21,0,96*,-8,94*,-4,98*,94*
CC(=O)c1sc2c(c1OC(=O)c1ccc(Cl)cc1Cl)c(=O)n(-c1ccccc1)c(=S)n2-c1ccccc1,.,15,.,29,0,.,23
Cc1ccc(-c2cc(C(=O)NCc3cccs3)no2)cc1,1,-26,4,15,1,-2,17
SMILES,FLuc act counter,C8 TRAIL sens,PKD1 inh,PPC-1+TRAIL kill,Wee1 degr inh,FLuc inh counter,PPC1 cytotox
O=C1c2ccccc2-c2nnc(-c3ccc(F)cc3)cc21,0.2,83*,-3,78*,9.8*,79*,79*
COC(=O)c1cc(NC(=O)c2cc(-c3ccc(C(F)(F)F)cc3)oc2C(F)(F)F)ccc1N1CCOCC1,.,-1,.,8,0,.,.
O=C(/C=C/c1ccc(Br)cc1)NC(=O)c1ccccc1O,0.1,63*,-5,62*,-1,91*,62*
O=C(Nc1ccc2c(c1)OCCO2)c1cc2ccccc2o1,0.1,79*,-1,57*,-2,92*,56*
Cc1ccnc(SCc2cc(=O)c(OC(=O)c3ccc(Cl)c([N+](=O)[O-])c3)co2)n1,1,-8,-2,37,-2,0,.
O=C(C1Cc2ccccc2CN1S(=O)(=O)c1ccc(F)cc1)N1CCCCC1 (stereo not given),1.1,-4,3,15,2,-6,2
Cc1cc(NC(c2ccc(Cl)cc2)c2ccc3cccnc3c2O)no1 (stereo not given),1.1,18,0,39,-2,-10,36
CC(C)(C)C(=O)Nc1ccccc1C(=O)OCC(=O)c1ccc2c(c1)OCCO2,0.8,2,-5,10,-1,22,.
Cc1ccccc1-c1nc(CS(=O)(=O)CC(=O)NCc2ccco2)c(C)o1,.,-19,.,.,.,.,.
O=C(Cc1ccccc1Cl)Nc1nc2ccccc2[nH]1,.,18,.,15,4,.,.
C=CCNC(=O)c1ccc2c3n(nc2c1)-c1ccccc1CO3,.,86*,.,84*,.,.,84*
C/C(CC(=O)Nc1cc(Cl)ccc1Cl)=N\NC(=O)c1ccccc1Br,1.1,-15,1,7,6,-9,.
O=C(/C=C/c1ccc2c(c1)OCO2)Nc1cccnc1,0.1,70*,2,60*,4,87*,57*
Cc1ccc(C(=O)Nc2ccc3c(c2)OCO3)o1,0.6,19,-8,28,0,40,.
CCOc1ccc2nc3cc(NCc4ccc(OC)cc4)ccc3c(N)c2c1,.,29,.,.,.,.,.
Cc1ccnc(NC(=O)Nc2ccc3c(c2)OCO3)c1,0.4,55*,-8,36,8,58*,41
Cn1nc(-c2ccc(C(=O)NCCO)cc2)c2ccccc2c1=O,.,18,.,26,2,.,.
Cc1ccc(S(=O)(=O)Nc2ccc(S(=O)(=O)Nc3nccs3)cc2)c([N+](=O)[O-])c1,.,-7,.,.,.,.,.
Cc1nc(CN2CCCCC2)c(O)c(=O)[nH]1,.,2,.,.,.,.,.
COc1cccc(C(=O)CN(C(=O)c2ccc(Cl)c(Cl)c2)N2C(=O)C3CCCCC3C2=O)c1 (stereo not given),1.1,-5,-6,8,-2,-10,-7
CN(C)c1ccc(-c2nc3ccccc3c(=O)[nH]2)cc1,.,93*,.,88*,-3,.,88*
Cc1nc(-c2ccccc2)sc1C(=O)NN,1.1,-2,1,15,3,-7,14
